KDM4C inh: KDM4C (human) demethylase inhibition | inhibition, % at 12.5 µM | AID 720574 | GST-KDM4C 2-372, H3K9me3 peptide, LANCE TR-FRET | 96,000 compounds, 0.15% hits;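 active = mean replicate inhibition above about 25%, with at least 55% of replicates also reaching it, limit read from the data, passing the limit was not always enough; inconclusive = only one of those two conditions met; inactive = neither condition met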
Target sequence (Q9H3R0 2-372 limits assumed): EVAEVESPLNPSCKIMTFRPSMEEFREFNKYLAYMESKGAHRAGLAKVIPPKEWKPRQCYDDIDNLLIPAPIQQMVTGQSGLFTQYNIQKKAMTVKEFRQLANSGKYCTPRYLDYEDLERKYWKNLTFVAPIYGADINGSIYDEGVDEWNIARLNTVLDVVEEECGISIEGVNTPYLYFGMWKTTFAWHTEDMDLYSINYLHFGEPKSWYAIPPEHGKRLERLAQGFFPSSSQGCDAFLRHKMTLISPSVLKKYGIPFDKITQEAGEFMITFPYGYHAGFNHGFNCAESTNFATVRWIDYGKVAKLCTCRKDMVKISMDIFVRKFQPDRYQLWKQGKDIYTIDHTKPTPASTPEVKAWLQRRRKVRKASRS
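System – N-terminal GST-fused human GASC-1 (KDM4C) fragment, residues 2-372 · Input – enzyme final amount 10 nM · Technique – LANCE TR-FRET, Eu antibody, ULight-streptavidin, EDTA, ex 340 nm, em 618/671 nm · Medium – HEPES buffer, pH 7.5, plus ascorbate · Incubation – enzyme reaction 30 min, then detection 60 min, both room temperature · Reagent – H3K9me3 peptide with Fe(II)/2OG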
Tcruzi prolif: inhibitors of T. cruzi proliferation | T. cruzi beta-gal in NIH3T3, GalScreen luminescence, 90 h | inhibition, % at 8.34 µM | 77,000 compounds, 5.9% hits;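 active = mean inhibition above about 93%, with at least 55% of replicates each passing it, limit read from the data, passing the limit was not always enough; inconclusive = only one of those two conditions holds; inactive = neither condition holds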
IDH1 R132H inh: IDH1 R132H (human) inhibition; IDH1 R132H reductase, diaphorase/resazurin fluorescence, 60 min; inhibition, % at 10 µM; 70,000 compounds, 0.18% hits; AID 624101; in the data active = inhibition above about 34%; inconclusive = no clear call, values can overlap the other calls; inactive = below about 11%
Numbers stand for hits. Shown is part of a subset that was picked to be rich in hits.

`COCC#Cc1ccc2c(c1)O[C@@H](CN(C)Cc1cccnc1)[C@@H](C)CN([C@@H](C)CO)S2(=O)=O` gave KDM4C inh 44, Tcruzi prolif inactive and IDH1 R132H inh 65.
CC(=O)Nc1ccc(NC(=O)CN(c2ccc(F)cc2)S(C)(=O)=O)cc1 was read as IDH1 R132H inh inactive.
Screening C[C@@H]1CN([C@@H](C)CO)S(=O)(=O)c2ccc(/C=C/c3ccccc3)cc2O[C@@H]1CN(C)C(=O)c1ccccc1 returned KDM4C inh inactive, Tcruzi prolif 127 and IDH1 R132H inh inactive.
Screening O=C(NCCCO)C(=O)NCC1COc2ccccc2O1 (stereo unspecified) returned IDH1 R132H inh inactive.
For C[C@@H]1CN([C@@H](C)CO)S(=O)(=O)c2ccc(/C=C/c3ccccc3)cc2O[C@@H]1CN(C)C the results were KDM4C inh inactive, Tcruzi prolif inactive and IDH1 R132H inh inactive.
For C[C@H](CO)N1C[C@H](C)[C@H](CN(C)Cc2ccc(F)cc2)Oc2cc(C#CCN(C)C)ccc2S1(=O)=O the results were KDM4C inh 42, Tcruzi prolif inactive and IDH1 R132H inh inactive.
Nc1cccc(S(=O)(=O)NCc2ccco2)c1 was read as IDH1 R132H inh inactive.
O=C(CCN1CCCCC1)NCC[C@H]1CC[C@H](NC(=O)Cc2cccnc2)[C@H](CO)O1 was read as KDM4C inh 75, Tcruzi prolif inactive and IDH1 R132H inh 80.
`Cn1cnc(S(=O)(=O)N2CCCCN3[C@H](C2)[C@H](c2ccc(C#CC4CCCC4)cc2)[C@@H]3CO)c1` gave KDM4C inh inactive and Tcruzi prolif inactive.
Screening Cc1cccc(NC(=O)CSc2nnc(-c3cccs3)n2-c2ccccc2)c1C returned IDH1 R132H inh inactive.
`O=C(CN1CCOCC1)N[C@H]1CC[C@H](CCNC(=O)C2CCC2)O[C@H]1CO` gave KDM4C inh 85, Tcruzi prolif inactive and IDH1 R132H inh 73.
CC(C)C#Cc1ccc2c(c1)O[C@@H](CN(C)C)[C@@H](C)CN([C@H](C)CO)S2(=O)=O was read as KDM4C inh 60 and IDH1 R132H inh 75.
For N#C[C@H]1[C@H](c2ccc(C#CCC3CCCC3)cc2)[C@H](CO)N1C(=O)c1ccccn1 the results were KDM4C inh inactive and Tcruzi prolif 104.
`COCc1cn(CC[C@H]2CC[C@@H](NC(=O)CCN3CCCCC3)[C@H](CO)O2)nn1` gave KDM4C inh inactive, Tcruzi prolif inactive and IDH1 R132H inh inactive.
`C[C@@H]1CN([C@@H](C)CO)C(=O)c2cc(-c3ccncc3)cnc2O[C@H]1CN(C)C(=O)Cc1cccnc1` gave KDM4C inh inactive and Tcruzi prolif 104.
CN(C)CC(=O)N[C@H]1CC[C@H](CCn2cc(CN(C)C)nn2)O[C@H]1CO was read as KDM4C inh 92, Tcruzi prolif inactive and IDH1 R132H inh 101.
Cc1cc(C)cc(OCC(=O)Nc2cc(-c3nc4ccccc4s3)ccc2C)c1 was read as IDH1 R132H inh inactive.
Screening CC(C)C#Cc1ccc2c(c1)O[C@H](CN(C)Cc1ccncc1)[C@H](C)CN([C@@H](C)CO)S2(=O)=O returned KDM4C inh inactive, Tcruzi prolif 105 and IDH1 R132H inh inactive.
For COc1ccc(S(=O)(=O)N(C)C[C@@H]2OCCCC[C@@H](C)Oc3ccc(NS(=O)(=O)c4cn(C)cn4)cc3C(=O)N([C@@H](C)CO)C[C@H]2C)cc1 the results were KDM4C inh inactive and Tcruzi prolif inactive.
Screening C/C=C1/CN2CCC1C(CO)(C(=O)OC)c1[nH]c3ccccc3c1C2 (stereo unspecified) returned IDH1 R132H inh inactive.
`CCc1ccc(OCC(=O)NC(=S)Nc2cccc3nsnc23)cc1` gave IDH1 R132H inh inactive.
`COc1ccc(-c2csc(N3N=C(C)C(C(c4ccc(Cl)cc4)C(C#N)C(N)=O)C3=O)n2)cc1` (stereo unspecified) gave IDH1 R132H inh inactive.
`C[C@@H]1CN([C@@H](C)CO)S(=O)(=O)c2ccc(-c3ccccc3)cc2O[C@H]1CN(C)Cc1cccnc1` gave KDM4C inh inactive, Tcruzi prolif 103 and IDH1 R132H inh 66.
Screening CCn1c(SCC(=O)Nc2ccc(Cl)cc2Cl)nnc1-c1cccc(Cl)c1 returned IDH1 R132H inh inactive.
Screening Cn1nnnc1SCC(=O)Nc1ccc(N2CCOCC2)c(Cl)c1 returned IDH1 R132H inh inactive.
O=C(O)c1cc(NS(=O)(=O)c2cccc3cccnc23)ccc1O was read as IDH1 R132H inh inactive.
CCC(=O)N1C[C@@H](C)[C@@H](OC)CN(C)C(=O)c2ccc(NC(=O)Nc3ccccc3)cc2OC[C@@H]1C was read as KDM4C inh inactive, Tcruzi prolif inactive and IDH1 R132H inh inactive.
CN(c1cccc(NS(=O)(=O)c2ccc3c(c2)OCCO3)c1)S(C)(=O)=O was read as IDH1 R132H inh inactive.
For Cc1ccc(S(=O)(=O)N(CC(N)=O)c2ccc(Br)cc2)cc1 the results were IDH1 R132H inh inactive.
For CCCNC(=O)[C@H]1[C@H](CO)[C@H]2Cn3c(cccc3=O)[C@H]2N1CC1CCCCC1 the results were KDM4C inh inactive and Tcruzi prolif inactive.
CC(C)NC(=O)Nc1ccc2c(c1)CC(=O)N([C@@H](C)CO)C[C@@H](C)[C@H](CN(C)Cc1ccncc1)O2 was read as KDM4C inh inactive and IDH1 R132H inh 43.
Screening O=C(CSc1nc2sc3c(c2c(=O)n1Cc1ccco1)CCC3)c1cc(Cl)sc1Cl returned IDH1 R132H inh inactive.
For O=C(O)[C@@H]1[C@@H](CO)[C@@H]2Cn3c(ccc(C4=CCCCC4)c3=O)[C@@H]2N1Cc1ccccc1F the results were KDM4C inh inactive and Tcruzi prolif inactive.
Screening C[C@H](O)C#Cc1ccc([C@H]2[C@@H](CO)N3CCCCN(CC4CC4)C[C@H]23)cc1 returned KDM4C inh inactive and Tcruzi prolif inactive.
Screening C[C@@H]1CN([C@@H](C)CO)S(=O)(=O)c2ccc(C3=CCCCC3)cc2O[C@H]1CN(C)C(=O)Cc1cccnc1 returned KDM4C inh inactive, Tcruzi prolif inactive and IDH1 R132H inh 45.
CC(C)=CC(=O)CC(O)(c1ccccc1)c1ccccc1 was read as IDH1 R132H inh inactive.
Cc1ccc(-c2cc(C(=O)NCc3cccnc3)c3cc(Br)ccc3n2)cc1 was read as IDH1 R132H inh inactive.
Screening Cc1ccccc1S(=O)(=O)N1[C@@H](C#N)[C@@H](c2ccc(-c3ccc(F)cc3)cc2)[C@@H]1CO returned KDM4C inh inactive and Tcruzi prolif 107.
For COc1ccccc1NC(=O)c1ccc(OC(C)C(=O)Nc2cc(Cl)ccc2C)cc1 (stereo unspecified) the results were IDH1 R132H inh inactive.

Screens (PubChem)
